Experimental data of several laboratories.
Protocols differ between the studies behind these lines. pEC50: −log10 of the molar value. In brackets after ≈: the same amount, converted by molar mass.

Compound | target or system | test | system | setting | endpoint | value
Cc1ccc(C(C)C)cc1OS(=O)(=O)c1cccs1 | Escherichia coli | microbial growth, broth dilution | ATCC25922 | – | IC50 | 149 µg/mL (≈ 503 µM)
CC(C)c1nn(-c2nc3ccccc3s2)c2c1C(=O)c1ccccc1-2 | Staphylococcus aureus | microbial growth, well diffusion | NCIM5021 | 250 µg/mL | inhibition zone | 10 mm
Cc1cccc(C)c1NC(=O)Nc1ccc(Cl)c(C(F)(F)F)c1 | Staphylococcus aureus | microbial growth | NCTC8325 | 24 h | MIC | > 100 µM
CCCCNc1ccnc(Nc2cccc(-c3cccnc3)c2)n1 | MV4-11 | cell growth or viability, ATP luminescence | – | 72 h | pEC50 | 6.47
CC[C@H](Nc1ncnc2nc[nH]c12)c1nc2cccc(F)c2c(=O)n1-c1ccccc1 | Staphylococcus aureus | microbial growth | NCTC8325 | – | MIC | > 30 µM
c1cc(Nc2nccc(NC3CCCCC3)n2)cc(N2CCOCC2)c1 | MV4-11 | cell growth or viability, ATP luminescence | – | 72 h | pEC50 | 6.43
Cc1ccc2nc(-n3nc(C)c4c3-c3ccccc3C4=O)sc2c1 | Staphylococcus aureus | microbial growth, well diffusion | NCIM5021 | 500 µg/mL | inhibition zone | 11 mm
O=C1c2ccccc2-c2n[nH]c3cccc1c23 | Staphylococcus aureus | microbial growth | NCTC8325 | – | MIC | > 30 µM
CCCCS(=O)(=O)Oc1cc(C(C)C)ccc1C | Escherichia coli | microbial growth, broth dilution | ATCC25922 | – | IC50 | 156 µg/mL (≈ 578 µM)
CC(C)(C)Nc1ccnc(Nc2cccc(-c3cccnc3)c2)n1 | MV4-11 | cell growth or viability, ATP luminescence | – | 72 h | pEC50 | 7.60
